Measured values from ChEMBL document CHEMBL1153564 (Antimicrob Agents Chemother, 2008).
Values after ≈ are worked out from the molar mass of the structure shown. Active and inactive are the calls of the source. The rule behind the calls is not given here. Starred links: 1 amine or outer side, 2 acyl side, 3 side chain; linkers in the order of their positions; H or OH if unused. Positions of bridges follow the written chain, without caps; N, C: chain ends. Non-standard residues stand in square brackets, D forms with d. Residues, ends and D or L forms follow the SMILES beside them. *: point of attachment. pTerphenylCO(4''-OnC5H11) = CCCCCOc1ccc(-c2ccc(-c3ccc(C(=O)*)cc3)cc2)cc1; Orn(4R-OH,5R-OH) = O=C([C@H](C[C@@H](O)[C@@H](O)N[*:3])N[*:1])[*:2]; hTyr(3S-OH,4S-OH) = N[C@H](C(=O)O)[C@H](O)[C@@H](O)c1ccc(O)cc1; Pro(3S-OH,4S-Me) = C[C@H]1CN[C@H](C(=O)O)[C@H]1O; Hyp = O=C(O)[C@@H]1C[C@@H](O)CN1

Tests used:
[1] = test system: Nakaseomyces glabratus; assay: Antifungal activity against Candida glabrata 5376 infected in neutropenic ICR/Swiss mouse candidiasis model assessed as dose required for 1-log10 reduction in […] per kidney administered intraperitoneally every 24 hrs up to 4 days measured per 96 hrs; type: functional
Method in brief: (§1)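 Neutropenic ICR/Swiss mice infected i.v. with the strain; therapy began 2 h later. Total doses of 1.25–320 mg/kg/96 h were given i.p. as 1, 2, 4 or 6 doses (q96h, q48h, q24h, q16h), three mice per regimen. Kidney CFU were counted after 4 days. Effect is the change from untreated controls at the end of therapy.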

[2] = test system: Nakaseomyces glabratus; assay: Antifungal activity against Candida glabrata 5376 infected in neutropenic ICR/Swiss mouse candidiasis model assessed as […] burden per kidney administered intraperitoneally every 48 hrs up to 4 days measured per 96 hrs; type: functional; settings: Nakaseomyces glabratus, 5376, Kidney, ip; method in brief: as §1
[3] = test system: Candida albicans; assay: Antifungal activity against Candida albicans K-1 infected in neutropenic ICR/Swiss mouse candidiasis model assessed as dose required to maintain […] of 3.81 +/- 0.33 log10CFU per kidney administered intraperitoneally every 24 hrs up to 4 days measured per 24 hrs; type: functional
Method in brief: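 Neutropenic mice (cyclophosphamide sc 150 mg/kg day −4, 100 mg/kg day −1 and day +2) infected iv via tail vein, 2 h before therapy. Drug given ip in 0.2 ml, diluted from DMSO stock in 0.9% NaCl, q24h for 4 days over five dose levels (0.078–20 mg/kg/24 h), 3 mice per regimen. Kidney CFU on SDA. Static dose taken from a sigmoid Emax (Hill) fit.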

[4] = test system: Candida albicans; assay: Antifungal activity against Candida albicans K-1 infected in neutropenic ICR/Swiss mouse candidiasis model assessed as reduction of […] in kidney at 5 mg/kg, ip administered 2 hrs postinfection as single dose measured within 1 to 4 hrs post dosing by time-kill assay; type: functional, organism-based; set-up: dose 5 mg/kg
Method in brief: (§2)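 Single ip dose (20, 5 or 1.25 mg/kg) given 2 h after iv infection of neutropenic mice with K-1. Three treated and three control mice were sampled at intervals over 96 h for kidney CFU. PAFE is the time for treated burden to rise 1 log10 after serum levels fall below MIC, minus the same time in controls. Free drug was taken as 1%.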

[5] = test system: Nakaseomyces glabratus; assay: Antifungal activity against Candida glabrata 5376 infected in neutropenic ICR/Swiss mouse candidiasis model assessed as reduction of […] in kidney at 5 mg/kg, ip administered 2 hrs postinfection as single dose measured within 1 to 4 hrs post dosing by time-kill assay; type: functional, organism-based; set-up: dose 5 mg/kg
Method in brief: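 Neutropenic mice were infected i.v. and 2 h later given a single i.p. dose (1.25, 5 or 20 mg/kg). Groups of three treated and three control mice were killed at intervals over 96 h, and kidney CFU were counted on SDA (limit 100 CFU/ml). The post-antifungal effect is t − c: the time for a 1 log10 CFU/kidney increase once serum levels fall below the MIC in treated mice, minus the same time in controls.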

[6] = test system: Nakaseomyces glabratus; assay: Antifungal activity against Candida glabrata 33609 infected in neutropenic ICR/Swiss mouse candidiasis model assessed as dose required to maintain […] of 1.83 +/- 0.54 log10CFU per kidney administered intraperitoneally every 24 hrs up to 4 days measured per 24 hrs; type: functional
[7] = test system: Candida albicans; assay: Antifungal activity against Candida albicans K-1 infected in neutropenic ICR/Swiss mouse candidiasis model assessed as dose required to maintain […] of 3.90 +/- 0.15 log10CFU per kidney administered intraperitoneally every 16 hrs up to 4 days measured per 96 hrs; type: functional
Method in brief: (§3)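 Neutropenic mice were infected iv with C. albicans K-1 2 h before therapy. Total doses of 1.25, 5, 20, 80 and 320 mg/kg/96 h were split into 1, 2, 4 or 6 ip doses (q96h, q48h, q24h, q16h), three mice per regimen. Effect is the log10 CFU/kidney relative to untreated controls at 96 h. Static and 1-log doses were taken from a Hill model fit.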

[8] = test system: Candida albicans; assay: Antifungal activity against Candida albicans 98-210 infected in neutropenic ICR/Swiss mouse candidiasis model assessed as dose required for 1-log10 reduction in […] per kidney administered intraperitoneally every 24 hrs up to 4 days measured per 24 hrs; type: functional
Method in brief: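 Neutropenic mice (cyclophosphamide sc on days −4, −1 and +2) were infected iv 2 h before therapy. Five total doses from 0.078 to 20 mg/kg/24 h were given ip q24h for 4 days, three mice per regimen. Kidney CFU were measured at the end of therapy. Static and 1-log-kill doses were derived from a Hill sigmoid dose-effect fit.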

[9] = test system: Nakaseomyces glabratus; assay: Antifungal activity against Candida glabrata 570 infected in neutropenic ICR/Swiss mouse candidiasis model assessed as dose required for 1-log10 reduction in […] per kidney administered intraperitoneally every 24 hrs up to 4 days measured per 24 hrs; type: functional
Method in brief: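 Neutropenic mouse disseminated candidiasis, with i.p. therapy starting 2 h after i.v. infection. Five total doses of 0.078–20 mg/kg/24 h were given q24h for 4 days, three mice per dose. Kidney CFU were counted at the end and compared with untreated controls. The dose giving a 1 log10 CFU/kidney reduction was derived from the sigmoid Hill dose–effect model.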

[10] = test system: Candida albicans; assay: Antifungal activity against Candida albicans K-1 infected in neutropenic ICR/Swiss mouse candidiasis model assessed as dose required for 1-log10 reduction in […] per kidney administered intraperitoneally once every 96 hrs measured per 96 hrs; type: functional; method in brief: as §3
[11] = test system: Nakaseomyces glabratus; assay: Antifungal activity against Candida glabrata 5376 infected in neutropenic ICR/Swiss mouse candidiasis model assessed as […] burden per kidney administered intraperitoneally every 16 hrs up to 4 days measured per 96 hrs; type: functional; settings: Nakaseomyces glabratus, 5376, Kidney, ip; method in brief: as §1
[12] = test system: Nakaseomyces glabratus; assay: Antifungal activity against Candida glabrata 5376 infected in neutropenic ICR/Swiss mouse candidiasis model assessed as dose required for 1-log10 reduction in […] per kidney administered intraperitoneally every 16 hrs up to 4 days measured per 96 hrs; type: functional; method in brief: as §1
[13] = test system: Candida albicans; assay: Antifungal activity against Candida albicans after 24 hrs by broth microdilution method; type: functional
[14] = test system: Nakaseomyces glabratus; assay: Antifungal activity against Candida glabrata after 24 hrs by broth microdilution method; type: functional
Method in brief: (§4)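 Two end points were read against the drug-free control well: partial growth inhibition (the CLSI end point) and complete inhibition. Run in duplicate on four separate occasions; the value is the mean. Drug stock was made in DMSO and diluted in 0.9% NaCl.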

[15] = test system: Candida tropicalis; assay: Antifungal activity against Candida tropicalis 98-234 infected in neutropenic ICR/Swiss mouse candidiasis model assessed as fungal count per kidney administered 2 hrs postinfection measured up to 48 hrs; type: functional
Method in brief: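 Untreated neutropenic ICR/Swiss female mice infected iv via lateral tail vein (0.1 ml, 6.1 ± 0.51 log10 CFU/ml); kidneys homogenised, serially diluted 1:10 and plated on SDA, counted after 24 h at 35°C; growth in kidneys over 48 h, mean CFU per kidney of three mice, detection limit 100 CFU/ml.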

[16] = test system: Nakaseomyces glabratus; assay: Antifungal activity against Candida glabrata 5376 assessed as complete growth inhibition after 24 hrs by CLSI end point method; type: functional; settings: Nakaseomyces glabratus, 5376, 24 h; method in brief: as §4
[17] = test system: Candida albicans; assay: Antifungal activity against Candida albicans K-1 infected in neutropenic ICR/Swiss mouse candidiasis model assessed as reduction of […] in kidney at 20 mg/kg, ip administered 2 hrs postinfection as single dose measured after 96 hrs post dosing by time-kill assay; type: functional, organism-based; set-up: dose 20 mg/kg; method in brief: as §2
[18] = test system: Nakaseomyces glabratus; assay: Antifungal activity against Candida glabrata 5376 infected in neutropenic ICR/Swiss mouse candidiasis model assessed as dose required to maintain […] of 3.71 +/- 0.21 log10CFU per kidney administered intraperitoneally every 48 hrs up to 4 days measured per 96 hrs

CCCCCOc1ccc(-c2ccc(-c3ccc(C(=O)N[C@H]4C[C@@H](O)[C@@H](O)NC(=O)[C@@H]5[C@@H](O)[C@@H](C)CN5C(=O)[C@H]([C@@H](C)O)NC(=O)[C@H]([C@H](O)[C@@H](O)c5ccc(O)cc5)NC(=O)[C@@H]5C[C@@H](O)CN5C(=O)[C@H]([C@@H](C)O)NC4=O)cc3)cc2)cc1 [ANIDULAFUNGIN] ({pTerphenylCO(4''-OnC5H11)}-[Orn(4R-OH,5R-OH)]T[Hyp][hTyr(3S-OH,4S-OH)]T[Pro(3S-OH,4S-Me)]; lactam 1-C) was tested, and the Activity [1] was 30.8 mg/kg, the ED50 [2] was 13.4 mg/kg and the Activity [3] was 1.25 mg/kg. For the same molecule, the Activity [4] was “Active”, the Activity [5] was “Active” and the Activity [6] was 2 mg/kg. It also gave an Activity [7] of 16.5 mg/kg, an Activity [8] of 13 mg/kg and an Activity [9] of 3.72 mg/kg. For the same molecule, the Activity [10] was 4.97 mg/kg, the ED50 [11] was 26.3 mg/kg and the Activity [12] was 56.7 mg/kg. For the same molecule, the MIC90 [13] was 0.06 µg/mL (≈ 0.0526 µM), the MIC90 [14] was 0.12 µg/mL (≈ 0.105 µM) and the log10cfu [15] was 3.84. For the same molecule, the MIC [16] was 0.06 µg/mL (≈ 0.0526 µM), the Activity [17] was “Active” and the Activity [18] was 15.3 mg/kg.
